The test system of one data set is PARP. In words: PARP cleavage by Western blot in SKBr3. The class given is cell-based. As to conditions: Homo sapiens, SK-BR-3, read-out: cPARP (PARP cleavage). Summed up: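 SK-BR-3 cells grown in DME/F12 with 10% FBS, 1% L-glutamine and penicillin/streptomycin to 60–70% confluence, then exposed to test compound or DMSO vehicle. Lysed in 50 mM Tris pH 7.4, 150 mM NaCl, 1% NP-40; protein by BCA. 10–50 μg lysate run on SDS–PAGE, blotted to nitrocellulose, probed with rabbit anti-PARP p85 fragment (1:500), then peroxidase secondary (1:3000).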
In general terms: In western blotting, separated proteins are transferred to a membrane and probed.

The next data set addresses Hsp90. The data set is described as follows: Hsp90 binding assay. As to conditions: read-out: Hsp90 binding; binding to SKBr3 cell extracts; competition with GM-Cy3B.
A further data set has as its system scanMAX 402 kinase panel. The data set is described as follows: scanMAX kinase screen. The class given is binding. As to conditions: at 10 μM. The gist of the method: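 Competition binding: DNA-tagged kinases (T7 phage in BL21-derived E. coli lysates, or HEK-293-expressed) mixed with biotinylated-ligand streptavidin magnetic beads and test compound (10 μM; 40× DMSO stocks) in SeaBlock/0.17× PBS/Tween 20/6 mM DTT, 1 h RT. Beads washed, eluted 30 min with 0.5 μM free ligand; bound kinase by qPCR. S-score: kinases bound divided by distinct non-mutant kinases tested.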

The target in the next data set is c-Met (Homo sapiens, UniProt P08581). In words: scanMAX kinase screen, c-Met. The settings on record: at 10 μM. The class given is binding. The gist of the method:
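Kinase-tagged T7 phage (BL21-derived E. coli host) or HEK-293-made DNA-tagged kinase competed against an immobilised active-site ligand on streptavidin magnetic beads, with test compound at 10 μM (from 40× DMSO stock). Run in SeaBlock/PBS/Tween/DTT binding buffer for 1 h at room temperature. Beads then washed and eluted with 0.5 μM non-biotinylated ligand; kinase in eluate quantified by qPCR.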

A further data set is described as follows: Aqueous solubility. The class given is physicochemical.
In another data set the target is Hsp70. The settings on record: read-out: Kd for Hsp70; cited from earlier work.
The nature of data set [1]: LC/MS–MS analyses of cellular extracts. The class given is in vitro ADME. As to conditions: after 10 min of incubation; data not shown.

Sequence of c-Met (P08581 25-1390): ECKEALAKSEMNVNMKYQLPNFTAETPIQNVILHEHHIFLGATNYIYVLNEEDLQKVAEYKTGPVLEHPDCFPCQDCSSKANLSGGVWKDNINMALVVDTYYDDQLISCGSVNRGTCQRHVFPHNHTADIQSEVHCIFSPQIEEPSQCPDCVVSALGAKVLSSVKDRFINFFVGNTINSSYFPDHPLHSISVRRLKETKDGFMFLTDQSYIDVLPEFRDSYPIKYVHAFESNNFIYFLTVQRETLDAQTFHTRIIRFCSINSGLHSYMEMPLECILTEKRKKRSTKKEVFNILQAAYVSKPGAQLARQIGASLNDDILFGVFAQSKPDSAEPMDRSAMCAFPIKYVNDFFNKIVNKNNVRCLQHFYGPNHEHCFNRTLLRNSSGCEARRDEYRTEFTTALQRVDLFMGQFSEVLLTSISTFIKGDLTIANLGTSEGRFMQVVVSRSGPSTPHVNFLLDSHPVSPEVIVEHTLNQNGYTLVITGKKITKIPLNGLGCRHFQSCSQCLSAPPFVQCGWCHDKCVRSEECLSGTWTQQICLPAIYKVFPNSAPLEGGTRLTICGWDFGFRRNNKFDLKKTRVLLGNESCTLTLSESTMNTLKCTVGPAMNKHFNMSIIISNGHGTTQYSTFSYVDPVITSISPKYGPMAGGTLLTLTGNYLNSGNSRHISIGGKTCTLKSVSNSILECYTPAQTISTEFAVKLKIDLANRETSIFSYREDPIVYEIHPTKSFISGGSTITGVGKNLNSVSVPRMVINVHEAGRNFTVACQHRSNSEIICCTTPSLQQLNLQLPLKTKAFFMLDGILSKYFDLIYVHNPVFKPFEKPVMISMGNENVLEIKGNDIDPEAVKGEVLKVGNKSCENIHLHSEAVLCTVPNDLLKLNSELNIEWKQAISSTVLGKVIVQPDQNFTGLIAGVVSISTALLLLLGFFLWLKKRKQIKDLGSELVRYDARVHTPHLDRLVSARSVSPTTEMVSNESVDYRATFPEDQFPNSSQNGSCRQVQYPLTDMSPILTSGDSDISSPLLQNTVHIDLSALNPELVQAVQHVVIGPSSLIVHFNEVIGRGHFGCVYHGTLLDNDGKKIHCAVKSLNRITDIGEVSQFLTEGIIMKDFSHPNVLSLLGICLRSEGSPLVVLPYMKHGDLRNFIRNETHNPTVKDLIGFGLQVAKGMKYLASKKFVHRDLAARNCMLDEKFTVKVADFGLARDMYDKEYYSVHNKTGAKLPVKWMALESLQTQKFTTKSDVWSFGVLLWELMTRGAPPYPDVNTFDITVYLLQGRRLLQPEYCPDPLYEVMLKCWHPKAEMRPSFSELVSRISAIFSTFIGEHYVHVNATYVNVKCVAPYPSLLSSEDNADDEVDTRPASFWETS

With `C=CC(=O)Nc1cc(N)nc(Sc2c(OC)nc(N3CCN(C)CC3)nc2OC)n1` [17a, N-(6-Amino-2-((4,6-dimethoxy-2-(4-methylpiperazin-1-yl)-pyrimidin-5-yl)thio)pyrimidin-4-yl)acrylamide], in the data set on PARP, the EC50 amounted to 2 µM. For the same molecule, on Hsp90, the IC50 is over 500 µM. Further, the “activity against the scanMAX 402 kinase panel” value with scanMAX 402 kinase panel is on record as “inert”. Besides, the “kinase hit in scanMAX screen” value on c-Met is “potential low-affinity kinase hit”.
Turning to `C=CC(=O)Nc1cc(N)nc(Sc2c(OCC)nc(N3CCN(C)CC3)nc2OCC)n1` [20a, N-(6-Amino-2-((4,6-diethoxy-2-(4-methylpiperazin-1-yl)-pyrimidin-5-yl)thio)pyrimidin-4-yl)acrylamide], on Hsp90, the IC50 was over 500 µM.
Same read-out and setting: as for `C=CC(=O)Nc1cc(N)nc(Sc2c(OCC)nc(N3CCCCC3)nc2OCC)n1` [20c, N-(6-Amino-2-((4,6-diethoxy-2-(piperidin-1-yl)pyrimidin-5-yl)-thio)pyrimidin-4-yl)acrylamide], the figure is over 500 µM; as for `C=CC(=O)Nc1ccnc(Sc2c(OC)nc(N3CCN(C)CC3)nc2OC)n1` [27a, N-(2-((4,6-Dimethoxy-2-(4-methylpiperazin-1-yl)pyrimidin-5-yl)-thio)pyrimidin-4-yl)acrylamide], over 500 µM.
Regarding `C=CC(=O)Nc1ccnc(Sc2c(OC)nc(N3CCCC3)nc2OC)n1` [27d, N-(2-((4,6-Dimethoxy-2-(pyrrolidin-1-yl)pyrimidin-5-yl)thio)-pyrimidin-4-yl)acrylamide], the aqueous solubility entry in the data set “Aqueous solubility” is recorded as “poor aqueous solubility”. For the same molecule, the IC50 at Hsp90 is over 500 µM.
Take `C=CC(=O)Nc1ccnc(Sc2c(C)nc(N3CCN(C)CC3)nc2C)n1` [42a, N-(2-((4,6-Dimethyl-2-(4-methylpiperazin-1-yl)pyrimidin-5-yl)-thio)pyrimidin-4-yl)acrylamide]: in the data set with PARP, the EC50 stood at 5 µM. Further, the IC50 on Hsp90 was over 500 µM.
On to `C=C(C)C(=O)Nc1ccnc(Sc2c(C)nc(N3CCN(C)CC3)nc2C)n1` [42c, N-(2-((4,6-Dimethyl-2-(4-methylpiperazin-1-yl)pyrimidin-5-yl)-thio)pyrimidin-4-yl)methacrylamide], for which the IC50 at Hsp90 was over 500 µM.
For the molecule `C=CC(=O)Nc1cc(N)nc(Sc2c(OC)nc(N3CCN(CCOCCOCCOCCO)CC3)nc2OC)n1` [44a], at Hsp90, the IC50 is over 500 µM.
On the same count and under the same terms, the value for `C=CC(=O)Nc1cc(N)nc(Sc2c(OC)nc(N3CCN(C)CC3)nc2OCCOCCOCCOCCO)n1` [45a] was over 500 µM.
`Nc1ncnc2c1ncn2[C@@H]1O[C@H](COP(=O)(O)OP(=O)(O)O)[C@@H](O)[C@H]1O` [ADP]: on Hsp70, the equilibrium dissociation constant (Kd) (in general, the concentration at which binding is half-saturated) is 0.11 to 0.5 µM.
With `O=c1c(O)c(-c2cc(O)c(O)c(O)c2)oc2cc(O)cc(O)c12` [compound 4, myricetin, reference compound], in data set [1], the “stability in the cells (agent detected in cellular extracts)” value was “virtually undetectable”. Further, the EC50 with PARP is over 100 µM.
Consider `N#Cc1ccc(COC[C@H]2O[C@@H](n3c(NCc4ccc(Cl)c(Cl)c4)nc4c(N)ncnc43)[C@H](O)[C@@H]2O)cc1` [compound 7, reference compound], for which the dissociation constant Kd on Hsp70 is 0.3 µM.
In the case of `C=CC(=O)Nc1cc(N)nc(Sc2c(OC)nc(N)nc2OC)n1` [compound 31, N-(6-Amino-2-((2-amino-4,6-dimethoxypyrimidin-5-yl)thio)-pyrimidin-4-yl)acrylamide], the IC50 at Hsp90 is over 500 µM.
The same measure, in the same setting: as for `C=CC(=O)Nc1cccc(Sc2c(OC)nc(N3CCOCC3)nc2OC)c1` [compound 37, N-(3-((4,6-Dimethoxy-2-morpholinopyrimidin-5-yl)thio)phenyl)-acrylamide], the figure is over 500 µM.
